We go through twelve compounds from ChEMBL document CHEMBL4130463, “Potential Anti-inflammatory Effects of the Fruits of Paulownia tomentosa” (J Nat Prod, 2017).

Data set [1] addresses T1, Neutrophil elastase (Homo sapiens, UniProt P08246).
T1 sequence (P08246 whole entry): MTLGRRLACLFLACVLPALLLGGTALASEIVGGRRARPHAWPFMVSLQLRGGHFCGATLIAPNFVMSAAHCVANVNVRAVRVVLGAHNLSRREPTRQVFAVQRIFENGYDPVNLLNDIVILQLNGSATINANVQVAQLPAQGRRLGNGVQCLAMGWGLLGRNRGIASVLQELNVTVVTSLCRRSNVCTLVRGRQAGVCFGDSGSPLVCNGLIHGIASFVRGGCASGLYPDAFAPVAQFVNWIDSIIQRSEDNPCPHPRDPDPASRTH
Nature of the data set: Inhibition of human neutrophil elastase using MeOSuc-AAPV-pNA as substrate measured after 30 mins by spectrometric method.

The test system of data set [2] is A549. Description: Antiinflammatory activity in human A549 cells assessed as reduction in TNFalpha-induced IL8 production at 2.5 uM after 24 hrs by ELISA. The data set is classed as functional, cell-based. The gist of the method:
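A549 cells (ATCC) grown in RPMI 1640 with 10% FBS and penicillin/streptomycin at 37 °C, 5% CO2. Seeded and grown 16 h, then held 16 h in FBS-free medium. Treated with compound with or without TNF-α for 24 h. IL-8 measured by ELISA at 450 nm and expressed as % of the TNF-α-alone control. Means ± SD of three independent experiments.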
A general note: An ELISA detects its analyte on a solid surface through an enzyme-linked reagent.

Data set [3] relates to A549. Nature of the data set: Cytotoxicity against human A549 cells assessed as effect on cell viability at 2.5 uM after 24 hrs by CCK8 assay. The data set is classed as cell-based. Conditions: a549, 24 h. The essentials:
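A549 cells in RPMI 1640 with 10% FBS were seeded at about 1 × 10^4 cells/well and grown 16 h, then switched to FBS-free medium for 16 h. Compound added with or without TNF-α for 24 h. Viability measured in triplicate by CCK-8 absorbance and expressed as % of the negative control.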

Data set [4] addresses T1, Neutrophil elastase. Description: Noncompetitive inhibition of human neutrophil elastase using varying levels of MeOSuc-AAPV-pNA as substrate measured after 30 mins by double-reciprocal Lineweaver-Burk plot analysis.

Active and inactive are the calls of the source. The rule behind the calls is not given here.

The IC50 is the point on the concentration scale where inhibition reaches its midpoint. Lower therefore signals greater potency. As usually defined, the Ki is a dissociation constant, usually derived from enzyme kinetics or from competition with a known ligand.

On to `COc1cc([C@@H]2CC(=O)c3c(cc4c(c3O)CCC(C)(CCCC(C)(C)O)O4)O2)cc(OC)c1O` (some centres not stated), for which the 50% inhibitory concentration (IC50) on Neutrophil elastase [1] was > 100 µM.
Regarding `CC(C)(O)CCCC1(C)CCc2c(cc3c(c2O)C(=O)[C@H](O)[C@@H](c2ccc(O)c(O)c2)O3)O1` (some centres not stated), the outcome with A549 [2] was Active. Besides, the Activity entry with A549 [3] is “Non-Toxic”.
Consider `CC(C)(O)CCCC1(C)CCc2c(cc3c(c2O)C(=O)C[C@@H](c2ccc(O)cc2)O3)O1` (some centres not stated), for which the outcome in the data set on A549 [2] was Active. The Activity entry in the data set on A549 [3] is recorded as “Non-Toxic”. Also, the IC50 against Neutrophil elastase [1] is > 100 µM.
As to `O=c1cc(-c2ccc(O)c(O)c2)oc2cc(O)cc(O)c12` [LUTEOLIN], half-maximal inhibition against Neutrophil elastase [1] (IC50) was put at 12.7 µM. This compound came in with a Ki at Neutrophil elastase [4] of 10.1 µM.
Regarding `COc1cc([C@@H]2CC(=O)c3c(cc4c(c3O)CCC(C)(CCCC(C)(C)O)O4)O2)cc(O)c1O` (some centres not stated), the result in the data set on A549 [2] was Active. Also, the Activity entry with A549 [3] is reported as “Non-Toxic”.
For `COc1cc([C@@H]2CC(=O)c3c(cc(O)c(C/C=C(\C)CCCC(C)(C)O)c3O)O2)cc(OC)c1O`, in that order: “Active” and “Non-Toxic”.
Regarding `COc1cc([C@@H]2CC(=O)c3c(cc(O)c(C/C=C(\C)CCC=C(C)C)c3O)O2)cc(OC)c1O`, inhibition on Neutrophil elastase [1] was half-maximal at 71.3 µM (IC50).
In the case of `COc1ccc([C@@H]2CC(=O)c3c(cc(O)c(C/C=C(\C)CCCC(C)(C)O)c3O)O2)cc1O`, the outcome in the data set on A549 [2] was Active. The Activity result in the data set with A549 [3] is “Non-Toxic”.
In the case of `O=c1cc(-c2ccc(O)cc2)oc2cc(O)cc(O)c12` [APIGENIN], the IC50 on Neutrophil elastase [1] amounted to 46.1 µM. The compound further gave a Ki on Neutrophil elastase [4] of 49.9 µM.
For `CC(C)=CCC/C(C)=C/Cc1c(O)cc2c(c1O)C(=O)C[C@@H](c1ccc(O)c(O)c1)O2` [NYMPHAEOL A], in that order: 22.8 µM and 15.7 µM.
Turning to `COc1ccc([C@@H]2CC(=O)c3c(cc4c(c3O)CCC(C)(CCCC(C)(C)O)O4)O2)cc1O` (some centres not stated), the IC50 at Neutrophil elastase [1] is > 100 µM.
Turning to `C=C(C)C(O)CC/C(C)=C/Cc1c(O)cc2c(c1O)C(=O)C[C@@H](c1cc(O)c(OC)c(O)c1)O2` (some centres not stated), in the data set on A549 [2], the result was Active. In addition, the Activity result in the data set on A549 [3] is “Non-Toxic”.
